From ChEMBL document CHEMBL4732218, “Synthesis and biological evaluation of benzhydryl-based antiplasmodial agents possessing Plasmodium falciparum chloroquine resistance transporter (PfCRT) inhibitory activity” (Eur J Med Chem, 2021)
Activity calls are given as the source filed them. No cut-off for these calls is given here.

What was measured:
[1] = system: Plasmodium falciparum; experiment: Antimalarial activity against Plasmodium falciparum W2 by parasite lactate dehydrogenase assay; assay type: functional, organism-based
[2] = system: Plasmodium falciparum; experiment: Antimalarial activity against Plasmodium falciparum D10 by parasite lactate dehydrogenase assay; assay type: functional, organism-based
[3] = biological target: T1, Chloroquine resistance transporter (Plasmodium falciparum) (UniProt Q9N623); experiment: Inhibition of Plasmodium falciparum Dd2 CRT expressed in Xenopus laevis oocyte assessed as inhibition of [3H]-CQ transport at 100 uM incubated for 1.5 hrs by microbeta scintillation counting method; assay type: cell-based
T1 sequence (whole entry): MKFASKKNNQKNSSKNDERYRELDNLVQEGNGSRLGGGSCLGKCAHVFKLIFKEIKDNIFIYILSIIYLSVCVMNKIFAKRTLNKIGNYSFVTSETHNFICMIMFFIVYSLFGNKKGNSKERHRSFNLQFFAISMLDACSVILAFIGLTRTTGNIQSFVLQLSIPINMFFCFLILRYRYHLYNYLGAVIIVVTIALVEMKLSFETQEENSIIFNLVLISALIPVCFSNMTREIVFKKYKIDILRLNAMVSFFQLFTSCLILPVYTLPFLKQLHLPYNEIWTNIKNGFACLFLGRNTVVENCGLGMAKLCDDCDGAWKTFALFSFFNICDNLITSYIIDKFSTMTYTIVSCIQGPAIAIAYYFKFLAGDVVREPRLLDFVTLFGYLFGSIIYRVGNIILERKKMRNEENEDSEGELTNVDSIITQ
In short: (§1)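 Xenopus oocytes expressing PfCRT Dd2 and non-expressing oocytes, stored at 16–18 °C in OR2+ buffer (pH 7.8), assayed 3-4 days post-injection. [3H]CQ (0.25 µM) influx measured over 1.5 h at 27.5 °C in pH 5.5 medium (96 mM NaCl, 10 mM MES/Tris) with 15 µM unlabeled CQ, scintillation counting. PfCRT-mediated transport = uptake in expressing minus non-expressing oocytes.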

[4] = system: Plasmodium berghei; experiment: Antimalarial activity against in Plasmodium berghei ANKA strain GFP-con infected in Balb/c mouse assessed as blocked of transmission activity to Anopheles stephensi by measuring reduction in […] in mosquito at 10 micromol/kg, ip treated first dose 3 days post infection and female mosquitos feed blood meal on day 4 after 1.5 hrs of dosing by direct exposure and measured on day 8 by fluorescence microscopic analysis (reference value: 357); assay type: functional; settings: dose 10 µmol/kg; time 3 day
In short: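 P. berghei ANKA GFP-con, i.p. 10^7 infected RBC into 8–10-week BALB/c mice; on day 3 mice with ~5% parasitemia and gametocytes randomised, 3 per group. Dosed i.p. 10 µmol/kg on afternoon of day 3 and again day 4, 1.5 h before 1 h feed by ~150 female An. stephensi. Day 8: fluorescent midgut oocysts counted in 20–30 mosquitoes; triplicate cages; PBS control; two-tailed t-test.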

[5] = biological target: T2, Chloroquine resistance transporter (Plasmodium falciparum, UniProt Q9N623); experiment: Inhibition of Plasmodium falciparum Dd2 CRT expressed in Xenopus laevis oocyte assessed as inhibition of [3H]-CQ transport incubated for 1.5 hrs by microbeta scintillation counting method; assay type: cell-based; in short: as §1
T2 sequence (Q9N623 whole entry): T1 sequence (whole entry)

[6] = Cytotoxicity against mouse NIH/3T3 cells assessed as reduction in cell viability incubated for 24 hrs by neutral red dye uptake assay; assay type: cell-based, NIH3T3
In short: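 NIH3T3 cells, 5 × 10^4/well, cultured 24 h at 37 °C, 5% CO2, then exposed 24 h to compounds in DMSO at 8–160 µM; medium alone as negative control. Viability by Neutral Red uptake (3 h at 37 °C), dye extracted in acetic acid/ethanol, absorbance 540 nm. Three experiments, six replicates per concentration.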

[7] = system: Plasmodium berghei; experiment: (§2) Antimalarial activity against liver stage Plasmodium berghei PbmCherryhsp70 sporozoites infected in human HepG2 cells assessed as reduction in parasite size at 2 uM incubated for 24 hrs followed by removal of media and supplemented with fresh media and further incubated for 24 hrs by phase contrast microscopic analysis; assay type: functional, organism-based
In short: (§3)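 HepG2 cells (60000/well, seeded day before) infected 2 h with 20'000 PbmCherry_hsp70 sporozoites from An. stephensi salivary glands, then detached, pooled and treated from 2 hpi at graded concentrations with DMSO control. Medium changed 24 hpi; fixed 4% PFA at 48 hpi. Parasite number and size from mCherry signal by automated microscopy; 6 replicates; host growth checked by phase contrast; one-way ANOVA with Dunnett.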

[8] = system: Plasmodium berghei; experiment: as §2, with “parasite number” for “parasite size”, “at 8” for “at 2”, “[…] relative to control” for “analysis”; assay type: functional; in short: as §3

SMILES	IC50 [1] [nM]	IC50 [2] [nM]	inhibition [3]	Activity [4]	IC50 [5] [nM]	CC50 at 24 h [6] [nM]	inhibition [7]	inhibition at 8 µM [8] [%]
O=C(c1ccc(Cl)cc1)c1ccc(CN2CCNCC2)cc1	8600	> 15000	22%	–	–	–	–	–
OC(c1ccc(Cl)cc1)c1ccc(CCN2CCCC2)cc1 (centres undefined)	> 15000	> 15000	22%	–	–	–	–	–
COc1cc(NC(c2ccc(CN3CCCC3)cc2)c2cccc(Cl)c2)c2ncccc2c1 (centres undefined)	3700	4500	65%	491	55000	28000	–	–
Clc1ccc(C(Nc2ccnc3cc(Cl)ccc23)c2ccc(CN3CCCCC3)cc2)cc1 (centres undefined)	69	65	inactive	–	–	–	–	–
Clc1ccc2c(NC(c3ccc(CN4CCNCC4)cc3)c3cccc(OCCOc4cccc(C(Nc5ccnc6cc(Cl)ccc56)c5ccc(CN6CCNCC6)cc5)c4)c3)ccnc2c1 (centres undefined)	–	–	Active	–	–	–	–	–
Clc1cccc(C(Nc2ccnc3cc(Cl)ccc23)c2ccc(CN3CCCCC3)cc2)c1 (centres undefined)	88	84	inactive	–	–	–	–	–
COc1cccc(C(Nc2ccnc3cc(Cl)ccc23)c2ccc(CN3CCNCC3)cc2)c1 (centres undefined)	75	40	Active	–	–	–	–	–
OC(c1ccc(Cl)cc1)c1ccc(CN2CCNCC2)cc1 (centres undefined)	11000	> 15000	22%	–	–	–	–	–
COc1cc(NC(c2ccc(CN3CCNCC3)cc2)c2cccc(Cl)c2)c2ncccc2c1 (centres undefined)	2300	2800	65%	454	64000	19000	–	–
COc1cc(NC(c2ccc(CN3CCNCC3)cc2)c2cccc(Cl)c2)n2nc(C)nc2n1 (centres undefined)	920	3700	98%	–	12500	< 3500	–	–
Clc1ccc(C(Nc2ccnc3cc(Cl)ccc23)c2ccc(CCN3CCCC3)cc2)cc1 (centres undefined)	27	19	inactive	–	–	–	–	–
Clc1ccc(C(Nc2ccnc3cc(Cl)ccc23)c2ccc(CN3CCN(Cc4ccc(C(Nc5ccnc6cc(Cl)ccc56)c5cccc(Cl)c5)cc4)CC3)cc2)cc1 (centres undefined)	460	595	Active	–	15600	–	–	–
COc1cc(NC(C)CCCN)c2ncccc2c1 (centres undefined) [PRIMAQUINE]	4400	5700	–	–	–	–	Active	50
Oc1cccc(C(Nc2ccnc3cc(Cl)ccc23)c2ccc(CN3CCNCC3)cc2)c1 (centres undefined)	475	179	inactive	–	–	–	–	–
Clc1cccc(C(Nc2ccnc3cc(Cl)ccc23)c2ccc(CCN3CCCC3)cc2)c1 (centres undefined)	22	23	inactive	–	–	–	–	–
OC(c1ccc(Cl)cc1)(c1ccc(CN2CCNCC2)cc1)c1ccnc2cc(Cl)ccc12 (centres undefined)	2000	2000	inactive	–	–	–	–	–
Clc1ccc(C(c2ccc(CN3CCNCC3)cc2)c2ccnc3cc(Cl)ccc23)cc1 (centres undefined)	2700	3700	inactive	–	–	–	–	–
